Data as given in ChEMBL document CHEMBL2331432, “Synthesis and dual biological effects of hydroxycinnamoyl phenylalanyl/prolyl hydroxamic acid derivatives as tyrosinase inhibitor and antioxidant” (Bioorg Med Chem Lett, 2013).
Activity calls are given as the source filed them. No cut-off for these calls is given here.

Legend:
[1] = target: T1, Tyrosinase (Agaricus bisporus) (UniProt O42713); test: Inhibition of mushroom tyrosinase using L-DOPA substrate at 50 to 100 uM incubated for 10 mins
T1 sequence (whole entry): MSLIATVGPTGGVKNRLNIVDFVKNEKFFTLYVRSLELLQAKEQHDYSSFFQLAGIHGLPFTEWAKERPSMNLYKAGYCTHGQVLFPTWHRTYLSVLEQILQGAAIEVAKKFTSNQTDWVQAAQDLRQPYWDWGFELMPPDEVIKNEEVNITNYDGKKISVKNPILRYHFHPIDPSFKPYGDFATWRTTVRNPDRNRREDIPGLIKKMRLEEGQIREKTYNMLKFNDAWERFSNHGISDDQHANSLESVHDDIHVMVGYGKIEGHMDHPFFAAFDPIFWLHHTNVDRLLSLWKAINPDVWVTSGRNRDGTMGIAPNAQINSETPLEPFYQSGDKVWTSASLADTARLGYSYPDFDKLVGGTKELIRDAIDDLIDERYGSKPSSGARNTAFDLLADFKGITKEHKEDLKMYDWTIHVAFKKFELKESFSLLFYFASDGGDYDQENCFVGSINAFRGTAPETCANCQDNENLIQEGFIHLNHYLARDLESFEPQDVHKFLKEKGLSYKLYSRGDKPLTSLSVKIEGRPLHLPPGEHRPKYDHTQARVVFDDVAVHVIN
In short: (§1)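 Mushroom tyrosinase (25 µL of 100 µg/mL aqueous solution) added to 0.1 M phosphate buffer pH 6.8, 2.5 mM L-DOPA (stock), water and inhibitor in DMSO. Incubated 25 °C for 10 min, absorbance at 475 nm. %inhibition = (1−A/B)×100 against a DMSO-only reference. Single-point tests at 50 or 100 µM; kojic acid as reference. Triplicate, mean with standard error.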

[2] = Antioxidant activity assessed as inhibition of lipid peroxidation after 48 hrs by ferric thiocyanate assay; type: functional
In short: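 Lipid peroxidation run in an emulsified system with antioxidant at 90 µM final, 50 °C in the dark for 48 h. Ferric thiocyanate read-out: absorbance at 500 nm 3 min after colour development. Trolox as positive control. Triplicate, mean with standard error.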

[3] = system: Radical scavenging activity; test: Antioxidant activity assessed as DPPH radical scavenging activity by UV/Visible spectrophotometry; type: functional
In short: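 DPPH in methanol; antioxidant:DPPH molar ratio 0.25 for caffeic/dihydrocaffeic acids and their conjugates, 0.50 for p-coumaric, ferulic, sinapic acids and their conjugates. 10 min at 25 °C, absorbance at 516 nm. %RSA = (1−A/B)×100, B = methanol in place of sample. Triplicate, mean with standard error.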

[4] = system: Mel-Ab; test: (§2) Inhibition of TPA-stimulated melanogenesis in mouse Mel-Ab cells at 100 uM after 4 days; type: functional
[5] = Toxicity against mouse Mel-Ab cells at 100 uM by CCK-8 assay
[6] = target: T2, Tyrosinase (Agaricus bisporus, UniProt O42713); test: Inhibition of mushroom tyrosinase using L-DOPA substrate incubated for 10 mins
T2 sequence (O42713 whole entry): T1 sequence (whole entry)

[7] = as §2; type: functional; conditions: 96 h
[8] = target: T1, Tyrosinase (Agaricus bisporus); test: Inhibition of mushroom tyrosinase using L-DOPA substrate at 100 uM incubated for 10 mins; in short: as §1

| inhibition [1] | SMILES | inhibition [2] | Activity [3] | Activity [5] | other results |
| --- | --- | --- | --- | --- | --- |
| Active | O=C(NO)C1CCCN1C(=O)/C=C/c1ccc(O)cc1 (centres undefined) | inactive | inactive | – | – |
| inactive | COc1cc(/C=C/C(=O)NC(Cc2ccccc2)C(=O)NO)ccc1O (centres undefined) | Active | Active | Non-toxic | inhibition [4]: inactive |
| Active | O=C(/C=C/c1ccc(O)c(O)c1)NC(Cc1ccccc1)C(=O)NO (centres undefined) | Active | – | Non-toxic | inhibition [4]: Active; IC50 [6]: 4.9 µM |
| inactive | COc1cc(/C=C/C(=O)N2CCCC2C(=O)NO)cc(OC)c1O (centres undefined) | Active | Active | Non-toxic | inhibition at 100 µM [7]: 30% |
| inactive | COc1cc(/C=C/C(=O)NC(Cc2ccccc2)C(=O)NO)cc(OC)c1O (centres undefined) | Active | – | Non-toxic | inhibition at 100 µM [7]: 30% |
| inactive | COc1cc(/C=C/C(=O)O)cc(OC)c1O | – | – | – | – |
| – | CC(=O)N1CCCC1C(=O)NO (centres undefined) | – | – | – | inhibition [8]: 5% |
| inactive | COc1cc(/C=C/C(=O)O)ccc1O | – | Active | – | – |
| Active | O=C(/C=C/c1ccc(O)cc1)NC(Cc1ccccc1)C(=O)NO (centres undefined) | inactive | inactive | – | – |
| Active | O=C(NO)C1CCCN1C(=O)/C=C/c1ccc(O)c(O)c1 (centres undefined) | Active | Active | Non-toxic | inhibition at 100 µM [7]: 30% |
| – | OC[C@H]1O[C@@H](Oc2ccc(O)cc2)[C@H](O)[C@@H](O)[C@@H]1O | – | – | – | inhibition [4]: Active |
| inactive | COc1cc(/C=C/C(=O)N2CCCC2C(=O)NO)ccc1O (centres undefined) | Active | Active | Non-toxic | – |
| – | O=C(O)/C=C/c1ccc(O)c(O)c1 [CAFFEIC ACID] | – | – | Toxic | – |
| – | CC(=O)NC(Cc1ccccc1)C(=O)NO (centres undefined) | – | – | – | inhibition [8]: 6% |
| – | NC(=O)C(Cc1ccccc1)NC(=O)OCc1cc(=O)c(O)co1 (centres undefined) | – | – | – | IC50 [6]: 4.2 µM |
| inactive | O=C(NO)C1CCCN1C(=O)CCc1ccc(O)c(O)c1 (centres undefined) | inactive | – | – | – |
| – | O=C(O)CCc1ccc(O)c(O)c1 | inactive | – | – | – |
| – | O=C(O)/C=C/c1ccc(O)cc1 | inactive | inactive | – | – |
| inactive | O=C(CCc1ccc(O)c(O)c1)NC(Cc1ccccc1)C(=O)NO (centres undefined) | inactive | – | – | – |
